Rows were chosen to be rich in hits. Some 27% of all compounds tested hit in one or more screens of this group.
CYP2C9 inhib: blockers of cytochrome P450 2C9 activity – biochemical, luminescence, ADME assay, primary screen | P11712 | hit rate 20% among 96,000 | CYP2C9 Supersomes, luciferin-H conversion | inhibition, % at 5 µM;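 active = blocking of liver enzyme CYP2C9 beyond about 50% at 5 µM, limit read from the data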
Target sequence (P11712 whole entry, looked up): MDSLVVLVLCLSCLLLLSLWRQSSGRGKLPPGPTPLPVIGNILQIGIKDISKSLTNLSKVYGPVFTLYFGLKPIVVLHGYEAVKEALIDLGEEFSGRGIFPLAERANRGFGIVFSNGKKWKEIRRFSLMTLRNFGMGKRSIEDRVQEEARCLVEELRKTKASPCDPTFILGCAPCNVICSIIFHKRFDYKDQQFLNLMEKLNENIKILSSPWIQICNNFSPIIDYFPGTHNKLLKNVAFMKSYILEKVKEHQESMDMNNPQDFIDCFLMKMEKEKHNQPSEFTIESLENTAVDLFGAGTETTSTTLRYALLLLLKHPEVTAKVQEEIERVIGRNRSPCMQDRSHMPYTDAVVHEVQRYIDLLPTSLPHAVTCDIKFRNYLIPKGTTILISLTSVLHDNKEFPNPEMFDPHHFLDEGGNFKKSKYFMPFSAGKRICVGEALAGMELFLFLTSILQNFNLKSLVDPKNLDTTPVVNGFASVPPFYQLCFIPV
CYP2C9 activ: human CYP2C9 activators, primary screen, biochemical, luminescence; recombinant CYP2C9, luciferin-H conversion; hits give high values; factor 1 = untreated enzyme, 0 = blocked; AID 1024, 2008; hit rate 1.4% among 96,000; activation factor at 5 µM; Cytochrome P450 2C9 (Homo sapiens), P11712;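 active = activation factor of 2 or more for CYP2C9 at a 5 µM dose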;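 also: 0 = sulfaphenazole-blocked wells and 1 = vehicle-only wells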
Rev-RRE block: HIV-1 Rev-RRE binding inhibitors, primary screen, biochemical, FRET, protein-RNA interaction | P05866 | Rev peptide-RRE RNA binding | inhibition, % at 8 µM | hit rate 0.79% among 97,000 | AID 704, 2007;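 active = inhibition above the screen-wide mean plus 3 SD, cut at about 35% in these data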;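 also: 0% = median DMSO wells and 100% = median Neomycin B control wells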
Target sequence (P05866 whole entry, looked up): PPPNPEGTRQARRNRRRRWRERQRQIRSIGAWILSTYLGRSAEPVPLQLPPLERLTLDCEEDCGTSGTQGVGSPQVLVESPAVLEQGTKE
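Assay system: Rev peptide and RRE RNA, both fluorescently labelled; times: 5 min preincubation and 15 min binding, 25 °C; detection: FRET, ex 480 nm, em 540 and 671 nm; read-out basis: % inhibition from 671/540 nm acceptor-to-donor ratio, scaled between controls; benchmarks: DMSO low control, neomycin B high control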
CYP2C19 inhib: blockers of cytochrome P450 2C19 activity – biochemical, luminescence, ADME assay, primary screen | P33261 | CYP2C19 Supersomes, luciferin-H EGE luminescence, 30 min | inhibition, % at 5 µM | hit rate 21% among 96,000 | AID 778, 2007;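 active = CYP2C19 inhibition above a set limit at 5 µM in the primary screen, cut at about 50% in these data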;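 also: plate controls were negative control wells for no effect and 2.5 mM tranylcypromine positive control for full effect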
Cav32 inh: Cav3.2 calcium influx blockers – cell-based, Fluo-4 calcium fluorescence, FDSS, MLSMR library, primary screen | Voltage-dependent T-type calcium channel subunit alpha-1H (Homo sapiens), O95180 | Cav3.2-expressing cells; hits give low values | B-score at 10 µM | hit rate 4% among 100,000 | AID 449739, 2010;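 active = single-dose well whose peak fluorescence ratio is a statistical outlier from its plate by either plate-standardised score or position-corrected B-score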
CYP2C19 act: human CYP2C19 activators, primary screen, biochemical, luminescence; Cytochrome P450 2C19 (Homo sapiens), P33261; recombinant CYP2C19, luciferin-H EGE luminescence; hits give high values; 0 = fully inhibited enzyme, 1 = untreated enzyme; 96,000 tested, under 10 active; activation factor at 5 µM;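 active = activation factor of at least 2 at 5 µM in the primary screen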;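 also: 0 = wells with 2.5 mM tranylcypromine and 1 = vehicle-only wells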
* marks the source's active call; other numbers are inactive results; / = no result shown; [ ] = another dose, or the depositor's remark.

SMILES | CYP2C9 inhib | CYP2C9 activ | Rev-RRE block | CYP2C19 inhib | Cav32 inh | CYP2C19 act
CN1C(=O)C2(N=c3ccccc3=N2)c2ccccc21 | 80* | 0.2 | 2 | 18 | 1 | 0.8
O=S(=O)(c1ccc(Br)cc1)N1CCN(c2ccc3nnc(-c4ccccc4)n3n2)CC1 | 80* | 0.2 | 5 | 60* | 0.66 | 0.4
CC(=O)N1CCn2c3ccc(C)cc3c3cccc1c32 | / | / | 7 | / | -2 | /
O=C(NCc1ccco1)Nc1ccc(Br)cc1Cl | 53* | 0.5 | 6 | 47 | -0.83 | 0.5
COc1ccc(C(=O)N(c2ccccc2)C2C=CS(=O)(=O)C2)cc1 (configuration not stated) | -6 | 1.1 | 1 | 0 | 1.5 | 1
CCOC(=O)c1nnc(-c2ccccc2)nc1NCc1ccc(Cl)cc1 | 48 | 0.5 | 0 | 14 | -1.8 | 0.9
Cc1ccc(NC(=S)C2=C(O)c3ccccc3N(C)S2(=O)=O)cc1 | 100* | 0 | 6 | -10 | -2.5 | 1.1
COc1ccc(C(=O)N2CC=C(c3ccccc3)CC2)cc1S(=O)(=O)N1CCOCC1 | 81* | 0.2 | 0 | 86* | 0.72 | 0.1
C/C(N)=C(/C#N)C(=O)COC(=O)CCSc1ccccc1 | 36 | 0.6 | -2 | 68* | / | 0.3
O=C(NCc1ccc2c(c1)OCO2)c1cccc(C(=O)NCc2ccc3c(c2)OCO3)c1 | 11 | 0.9 | 6 | 8 | -1 | 0.9
N#CCCSc1nc(N2CCOCC2)c2c(c1C#N)CCCC2 | 97* | 0 | 16 | 91* | / | 0.1
CCCC(=O)Nc1cccc(NC(=O)CN2CCN(c3ccccc3OC)CC2)c1 | 77* | 0.2 | / | 88* | 0.41 | 0.1
COc1cc(C(=O)N2CCC(n3cnc4cc(F)ccc43)CC2)cc(OC)c1OC | 9 | 0.9 | 8 | 12 | 2.3 | 0.9
CCOC(=O)c1sc(N(Cc2ccccc2)C(=O)CSc2ncn[nH]2)nc1C | 79* | 0.2 | 16 | 5 | -1.7 | 1
Cc1cc(C(=O)NCCCN2CC(C)CC(C)C2)n(-c2ccccc2)n1 (configuration not stated) | -3 | 1 | 5 | -7 | 0.98 | 1.1
COc1ccc(NC2=NCC(=O)N2c2ccccc2)c(OC)c1 | 52* | 0.5 | 9 | 64* | -0.45 | 0.4
CCCCCn1c(N2CCC(Cc3ccccc3)CC2)nc2c1c(=O)[nH]c(=O)n2C | / | / | -3 | / | -4.8* | /
CC(C)OCCCNC(=O)CCc1nc(-c2ccccc2)no1 | 3 | 1 | / | 21 | 0.66 | 0.8
COc1cccc(C(=O)COC(=O)C(C)N2C(=O)c3ccccc3C2=O)c1 (configuration not stated) | 5 | 1 | 11 | 25 | -2.8 | 0.8
O=C(CN(Cc1ccco1)S(=O)(=O)c1cccs1)Nc1ccccc1C(F)(F)F | 79* | 0.2 | 16 | 90* | -2.4 | 0.1
CCn1c(/C=C/c2ccccc2)nc2ccccc21 | -163 | 2.6* | 3 | 44 | -1 | 0.6
CC(C)CCN1C(=O)c2ccccc2C1C(=O)NCc1cccnc1 (configuration not stated) | 19 | 0.8 | 5 | 62* | 1 | 0.4
Cc1cc(C)cc(NC(=O)c2ccc(CNc3c(N4CCOCC4)c(=O)c3=O)cc2)c1 | -7 | 1.1 | 2 | -16 | -0.45 | 1.2
CCOC(=O)c1c(C)c(C(=O)NCCOC)c(C)n1CC | -2 | 1 | / | 21 | 1 | 0.8
CC1(c2nnc(-c3cccc(Cl)c3)o2)CC(c2ccc(F)cc2)=NO1 (configuration not stated) | / | / | / | / | -0.47 | /
SMILES | CYP2C9 inhib | CYP2C9 activ | Rev-RRE block | CYP2C19 inhib | Cav32 inh | CYP2C19 act
N#C/C(C(=O)c1ccccc1)=C1/CCCCCN1 | -4 | 1 | 3 | 39 | -0.56 | 0.6
COc1cccc(C(=O)N(Cc2ccco2)Cc2cc3cccc(C)c3[nH]c2=O)c1 | 40 | 0.6 | 10 | 16 | 0.33 | 0.8
O=C(CN1CCOCCOCCOCCOCC1)Nc1ccccc1 | / | / | 5 | / | 0.36 | /
COc1cccc2cc(/C(C)=N/Nc3nc(-c4cc(C)ccc4C)cs3)c(=O)oc12 | 19 | 0.8 | -5 | -18 | -0.18 | 1.2
CCOc1nc(NC2CCCCC2)nc(NC(C)(C)C)n1 | / | / | 8 | / | -5.3* | /
CCC(=O)N1CCN(c2nc(-c3ccc(Cl)cc3)cs2)CC1 | / | / | 9 | / | 0.92 | /
Cn1ncc(N=Cc2ccc([N+](=O)[O-])cc2)c1C(=O)N1CCOCC1 | -33 | 1.3 | 4 | -26 | 0.75 | 1.3
COC(=O)C(NC(=O)c1ccccc1)(Nc1nc(C)cs1)C(F)(F)F (configuration not stated) | 12 | 0.9 | 3 | 43 | 0.82 | 0.6
CC1C2Cn3c(nc4ccccc43)C1N(C(C)C)O2 (configuration not stated) | / | / | / | / | 0.034 | /
O=c1sc2ccccc2n1CCOc1ccccc1 | 88* | 0.1 | 1 | 98* | -2.2 | 0
Cc1nc2c(sc3nc4c(cc32)COC(C)(C)C4)c(=O)o1 | 72* | 0.3 | 7 | 16 | 0.92 | 0.8
CC(C)NC(=O)CC(c1ccccc1)c1cc(Br)ccc1O (configuration not stated) | 90* | 0.1 | -3 | 95* | -3.3 | 0
O=C(Nc1ccccc1)c1cccc(S(=O)(=O)NCc2ccco2)c1 | 51* | 0.5 | 0 | 51* | 1 | 0.5
O=C(CN(Cc1ccco1)C(=O)CNS(=O)(=O)c1ccc(Cl)cc1)NCc1ccc(F)cc1 | / | / | 9 | / | -3.2 | /
COc1ccc(Cn2nnnc2C(c2cccnc2)N2CCN(c3ccc(O)cc3)CC2)cc1 (configuration not stated) | 45 | 0.5 | -2 | 28 | 0.34 | 0.7
COc1ccccc1NS(=O)(=O)c1cccc(C(=O)N/N=C(\C)c2ccc(-n3ccnc3)cc2)c1 | 99* | 0 | 7 | 100* | 0.87 | 0
CCCc1c(C(=O)OCC)[nH]c2c1C(=O)CCC2 | 15 | 0.8 | 2 | -2 | -0.11 | 1
COc1ccc(C(=O)N(CC2CCCO2)C(C(=O)NC2CCCC2)c2ccc(Cl)cc2)cc1OC (configuration not stated) | 9 | 0.9 | 4 | 5 | 1.8 | 1
CC(C)=CC(=O)OCC(=O)Nc1ccc(F)cc1Cl | 25 | 0.8 | 8 | 63* | 0.9 | 0.4
CCS(=O)(=O)C(=C1NCCO1)S(=O)(=O)CC | -14 | 1.1 | 7 | -9 | -0.78 | 1.1
Cc1nn2c3c(cnc2c1-c1ccccc1)C(=O)CC(c1ccco1)C3 (configuration not stated) | 27 | 0.7 | 0 | -8 | 0.79 | 1.1
O=C(Nc1nc2cc(Cl)ccc2s1)C1CCCN(S(=O)(=O)c2cccc3cccnc23)C1 (configuration not stated) | -106 | 2.1* | 2 | 7 | -0.32 | 0.9
CC(NC(=O)Nc1nnc(C(F)(F)F)s1)(C(F)(F)F)C(F)(F)F | 66* | 0.3 | 8 | 6 | -7.7* | 0.9
